# Measurements from ChEMBL document CHEMBL1154940, “Design, synthesis and biological evaluation of estradiol-chlorambucil hybrids as anticancer agents” (Bioorg Med Chem Lett, 2010).
# The source made the active and inactive calls. The calls are words filed in the database; no cut-off is given here.
# Key:
# Format in all cases: functional, cell-based
# MCF7 = assay: Anticancer activity against human MCF7 cells assessed as cell survival after 72 hrs by MTT assay
# How it was run: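 Estrogen receptor-positive human breast cancer line, tested by MTT cytotoxicity assay with chlorambucil as positive control.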
# MDA-MB-468 = assay: Anticancer activity against human MDA-MB-468 cells assessed as cell survival after 72 hrs by MTT assay
# How it was run: (§1)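 Estrogen receptor-negative human breast cancer lines, tested by MTT cytotoxicity assay with chlorambucil as positive control.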
# MDA-MB-231 = assay: Anticancer activity against human MDA-MB-231 cells assessed as cell survival after 72 hrs by MTT assay; how it was run: as §1
# MDA-MB-436 = assay: (§2) Anticancer activity against human MDA-MB-436 cells assessed as cell survival after 72 hrs by MTT assay
# How it was run: (§3)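 Estrogen receptor-negative human breast cancer line, exposed to a range of concentrations for 72 h. MTT read-out is expressed as percent cell survival, with chlorambucil as positive control.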
# [1] = as §2; conditions: MDA-MB-436, 72 h; how it was run: as §3
SMILES,Activity (MCF7),Activity (MDA-MB-468),Activity (MDA-MB-231),Activity (MDA-MB-436),IC50 [1] [µM],"IC50 (MDA-MB-231; MDA-MB-231, 72 h) [µM]"
COC(=O)[C@@]1(CCCCCCNC(=O)CCCc2ccc(N(CCCl)CCCl)cc2)C[C@H]2[C@@H]3CCc4cc(O)ccc4[C@H]3CC[C@]2(C)[C@H]1O,inactive,inactive,Active,–,–,–
C[C@]12CC[C@@H]3c4ccc(O)cc4CC[C@H]3[C@@H]1C[C@@](CO)(CCCCCCNC(=O)CCCc1ccc(N(CCCl)CCCl)cc1)[C@@H]2O,Active,Active,Active,Active,–,–
O=C(O)CCCc1ccc(N(CCCl)CCCl)cc1 [CHLORAMBUCIL],Active,Active,–,–,> 160,> 130
C[C@]12CC[C@@H]3c4ccc(O)cc4CC[C@H]3[C@@H]1C[C@@](CO)(CCCCCCCCNC(=O)CCCc1ccc(N(CCCl)CCCl)cc1)[C@@H]2O,Active,Active,Active,Active,–,–
C[C@]12CC[C@@H]3c4ccc(O)cc4CC[C@H]3[C@@H]1C[C@@](CO)(CCCCNC(=O)CCCc1ccc(N(CCCl)CCCl)cc1)[C@@H]2O,Active,Active,Active,–,40,–
